Calls of active or inactive are those of the source. The calls are words filed in the database; no cut-off is given here.
What was measured:
Assay type in all cases: functional
Enterococcus faecalis [1] = test: Antimicrobial activity against Enterococcus faecalis ATCC 29212 at 10 ug after 18 hrs by agar-well diffusion method; conditions: ATCC 29212, 18 h, read-out: IZ
Bacillus cereus [2] = test: Antimicrobial activity against Bacillus cereus 702 Roma at 10 ug after 18 hrs by agar-well diffusion method; conditions: read-out: IZ
Escherichia coli [3] = test: Antimicrobial activity against Escherichia coli ATCC 25922 at 10 ug after 18 hrs by agar-well diffusion method; conditions: ATCC 25922, 18 h, read-out: IZ
In short: (§1)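 Bacteria suspended in Mueller Hinton broth at about 10⁶ cfu/mL, flood-inoculated onto Mueller Hinton agar and dried. Test substance placed into 5-mm wells bored with a sterile cork-borer. Incubation 18 h at 35 °C, then the inhibition zone around each well measured.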

Staphylococcus aureus [4] = test: Antimicrobial activity against Staphylococcus aureus ATCC 25923 at 10 ug after 18 hrs by agar-well diffusion method; conditions: ATCC 25923, 18 h, read-out: IZ
Pseudomonas aeruginosa [5] = test: Antimicrobial activity against Pseudomonas aeruginosa ATCC 27853 at 10 ug after 18 hrs by agar-well diffusion method; conditions: ATCC 27853, 18 h, read-out: IZ
[6] = test system: Yersinia pseudotuberculosis; test: Antimicrobial activity against Yersinia pseudotuberculosis ATCC 911 at 10 ug after 18 hrs by agar-well diffusion method; conditions: ATCC 911, 18 h, read-out: IZ; in short: as §1
Candida tropicalis [7] = test: Antimicrobial activity against Candida tropicalis ATCC 13803 at 5 ug after 18 hrs by agar-well diffusion method; conditions: ATCC 13803, 18 h, read-out: IZ
In short: (§2)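 Yeast suspended in Mueller Hinton broth and diluted to about 10⁶ cfu/mL, then flood-inoculated onto Sabouraud Dextrose Agar and dried. 5-mm wells cut with a sterile cork-borer and filled with test substance. Plates incubated 18 h at 35 °C. Read-out is the zone of inhibition.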

Candida albicans [8] = test: Antimicrobial activity against Candida albicans ATCC 60193 at 5 ug after 18 hrs by agar-well diffusion method; conditions: ATCC 60193, 18 h, read-out: IZ; in short: as §2
Candida tropicalis [9] = test: Antimicrobial activity against Candida tropicalis ATCC 13803 at 10 mg/mL after 18 hrs by agar-well diffusion method
In short: (§3)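 Candida cultures were suspended in Mueller Hinton broth at about 10⁶ cfu/mL, flood-inoculated onto Sabouraud dextrose agar and dried. Test solution was loaded into 5-mm wells bored in the agar. Plates were incubated 18 h at 35 °C, and activity was scored as the inhibition zone around each well.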

Staphylococcus aureus [10] = test: Antimicrobial activity against Staphylococcus aureus ATCC 25923 at 10 mg/mL after 18 hrs by agar-well diffusion method; conditions: for zone of inhibition at 10000 µg/mL: ATCC 25923, 18 h, read-out: IZ
In short: (§4)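 Agar-well diffusion: each bacterium suspended in Mueller Hinton broth at about 10⁶ cfu/mL, flood-inoculated onto Mueller Hinton agar and dried. 5-mm wells were cut with a sterile cork-borer and filled with the test solution. Plates were incubated 18 h at 35 °C. The read-out was the diameter of the inhibition zone.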

Enterococcus faecalis [11] = test: Antimicrobial activity against Enterococcus faecalis ATCC 29212 at 10 mg/mL after 18 hrs by agar-well diffusion method; conditions: for zone of inhibition at 10000 µg/mL: ATCC 29212, 18 h, read-out: IZ; in short: as §4
Candida albicans [12] = test: Antimicrobial activity against Candida albicans ATCC 60193 at 10 mg/mL after 18 hrs by agar-well diffusion method; in short: as §3
Bacillus cereus [13] = test: Antimicrobial activity against Bacillus cereus 702 Roma at 10 mg/mL after 18 hrs by agar-well diffusion method; conditions: for zone of inhibition at 10000 µg/mL: read-out: IZ; in short: as §4
Pseudomonas aeruginosa [14] = test: Antimicrobial activity against Pseudomonas aeruginosa ATCC 27853 at 10 mg/mL after 18 hrs by agar-well diffusion method; conditions: for zone of inhibition at 10000 µg/mL: ATCC 27853, 18 h, read-out: IZ; in short: as §4
[15] = test system: Yersinia pseudotuberculosis; test: Antimicrobial activity against Yersinia pseudotuberculosis ATCC 911 at 10 mg/mL after 18 hrs by agar-well diffusion method; conditions: for zone of inhibition at 10000 µg/mL: ATCC 911, 18 h, read-out: IZ; in short: as §1
Escherichia coli [16] = test: Antimicrobial activity against Escherichia coli ATCC 25922 at 10 mg/mL after 18 hrs by agar-well diffusion method; conditions: for zone of inhibition at 10000 µg/mL: ATCC 25922, 18 h, read-out: IZ; in short: as §4

Structure (SMILES)	inhibition zone (IZ) (Candida tropicalis [9])	zone of inhibition at 10000 µg/mL (Staphylococcus aureus [10])	zone of inhibition at 10000 µg/mL (Enterococcus faecalis [11])	inhibition zone (IZ) (Candida albicans [12])	zone of inhibition at 10000 µg/mL (Bacillus cereus [13])	zone of inhibition at 10000 µg/mL (Pseudomonas aeruginosa [14])	zone of inhibition at 10000 µg/mL [15]	zone of inhibition at 10000 µg/mL (Escherichia coli [16])	other results
CC1(C)S[C@@H]2[C@H](NC(=O)[C@H](N)c3ccccc3)C(=O)N2[C@H]1C(=O)O [AMPICILLIN]	–	–	–	–	–	–	–	–	zone of inhibition at 10 µg/disc (Enterococcus faecalis [1]): 10 mm; zone of inhibition at 10 µg/disc (Bacillus cereus [2]): 15 mm; zone of inhibition at 10 µg/disc (Escherichia coli [3]): 10 mm; zone of inhibition at 10 µg/disc (Staphylococcus aureus [4]): 35 mm; zone of inhibition at 10 µg/disc (Pseudomonas aeruginosa [5]): 18 mm; zone of inhibition at 10 µg/disc [6]: 18 mm
OC(Cn1cncn1)(Cn1cncn1)c1ccc(F)cc1F [FLUCONAZOLE]	–	–	–	–	–	–	–	–	zone of inhibition at 5 µg/disc (Candida tropicalis [7]): 25 mm; zone of inhibition at 5 µg/disc (Candida albicans [8]): 25 mm
S=c1n(CNCCN2CCOCC2)nc(-c2ccncc2)n1-c1ccccc1	inactive	21 mm	16 mm	inactive	15 mm	14 mm	22 mm	20 mm	–
COc1ccc(/C=N/NC(=O)CSc2nnc(-c3ccncc3)n2-c2ccccc2)cc1	inactive	28 mm	28 mm	inactive	25 mm	30 mm	30 mm	24 mm	–
O=C(CSc1nnc(-c2ccncc2)n1-c1ccccc1)N/N=C/c1ccc(O)c(O)c1	inactive	–	–	inactive	–	–	–	–	inhibition zone (IZ) (Staphylococcus aureus [10]): inactive; inhibition zone (IZ) (Enterococcus faecalis [11]): inactive; inhibition zone (IZ) (Bacillus cereus [13]): inactive; inhibition zone (IZ) (Pseudomonas aeruginosa [14]): inactive; inhibition zone (IZ) [15]: inactive; inhibition zone (IZ) (Escherichia coli [16]): inactive

— ChEMBL document CHEMBL1138558, “Synthesis of some new 1,2,4-triazoles, their Mannich and Schiff bases and evaluation of their antimicrobial activities” (2009)
